The target in assay [1] is T1, Dihydroorotate dehydrogenase (fumarate) (Saccharomyces cerevisiae S288c, UniProt P28272).
T1 sequence (P28272 whole entry): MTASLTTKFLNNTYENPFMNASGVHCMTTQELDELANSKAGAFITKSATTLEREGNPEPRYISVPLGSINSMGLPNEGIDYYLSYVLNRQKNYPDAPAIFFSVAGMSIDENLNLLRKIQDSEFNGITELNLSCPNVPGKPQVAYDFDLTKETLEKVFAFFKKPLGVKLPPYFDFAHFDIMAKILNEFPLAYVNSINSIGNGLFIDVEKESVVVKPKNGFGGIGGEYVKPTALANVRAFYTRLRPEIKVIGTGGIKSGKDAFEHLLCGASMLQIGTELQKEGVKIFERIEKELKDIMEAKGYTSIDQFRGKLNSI
The assay can be described thus: Inhibition of Saccharomyces cerevisiae DHOD.

For assay [2], the target named is T2, Dihydroorotate dehydrogenase (Plasmodium falciparum, UniProt Q54A96).
T2 sequence (Q54A96 whole entry): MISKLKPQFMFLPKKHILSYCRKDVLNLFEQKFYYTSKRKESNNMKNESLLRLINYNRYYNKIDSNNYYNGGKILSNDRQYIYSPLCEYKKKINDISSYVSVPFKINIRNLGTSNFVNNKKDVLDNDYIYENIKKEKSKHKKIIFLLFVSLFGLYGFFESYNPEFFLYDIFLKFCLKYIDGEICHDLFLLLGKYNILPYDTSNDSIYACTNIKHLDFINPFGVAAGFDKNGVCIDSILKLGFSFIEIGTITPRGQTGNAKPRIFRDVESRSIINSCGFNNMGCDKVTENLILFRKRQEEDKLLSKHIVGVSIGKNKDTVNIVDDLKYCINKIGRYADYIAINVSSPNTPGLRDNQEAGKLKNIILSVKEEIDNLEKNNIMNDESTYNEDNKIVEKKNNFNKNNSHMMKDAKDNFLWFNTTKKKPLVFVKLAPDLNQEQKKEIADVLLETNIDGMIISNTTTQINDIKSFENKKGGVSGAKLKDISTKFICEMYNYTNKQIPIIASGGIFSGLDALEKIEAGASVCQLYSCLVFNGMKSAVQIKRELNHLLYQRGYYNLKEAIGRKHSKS
Nature of the assay: Inhibition of Plasmodium falciparum DHOD. The method in brief:
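DCIP-coupled chromogenic assay with 500 µM L-dihydroorotate and 115 µM CoQ0 as electron acceptor. Compounds tested up to 10 µM. IC50 from three independent experiments.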

Assay [3] relates to Plasmodium falciparum. The assay can be described thus: Antimalarial activity against Plasmodium falciparum DD2 expressing Saccharomyces cerevisiae DHOD by [3H]hypoxanthine uptake. The class given is functional, organism-based. The method in brief:
(§1)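 Asexual parasite proliferation measured by [3H]-hypoxanthine incorporation dose–effect curves, in parental DD2 and a transgenic DD2 line expressing yeast cytoplasmic DHOD. IC50 from three independent experiments. Antimycin A, a mixture of A1–A4, expressed in mg/mL.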

The nature of assay [4]: Inhibition of Plasmodium falciparum NDH2. The method in brief: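 Purified recombinant His-tagged enzyme, HEPES pH 8.0. Reaction with 200 µM NADH and 100 µM CoQ0. NAD+ product quantified by fluorescence after acetophenone/formic acid derivatisation at 100 °C (ex 372/em 444 nm). Compounds tested up to 10 µM. IC50 from three independent experiments.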
Assay [5] relates to Plasmodium falciparum. Nature of the assay: Activity of Plasmodium falciparum NDH2 expressed in Escherichia coli by Michaelis-Menten plot. The method in brief:
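Full-length enzyme with C-terminal 6xHis tag, purified in 0.5% Triton X-100. NAD+ formed was quantified by fluorescence: acetophenone base, then formic acid at 100 °C, excitation 372 nm, emission 444 nm. HEPES pH 8.0. One substrate (electron acceptor or NADH) varied while the other was fixed at 500 µM. Km and kcat from best-fit Michaelis–Menten curves, three independent experiments.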

In assay [6] the test system is Plasmodium falciparum. Nature of the assay: Antimalarial activity against Plasmodium falciparum DD2 by [3H]hypoxanthine uptake. It is filed as functional, organism-based. The method in brief:
as §1

The IC50 is the concentration needed to halve the response being measured. As for `CCCCCCCCCCCCc1cc(=O)c2ccccc2n1O`, the IC50 in assay [1] was > 10 µM; in assay [2], 4 µM; with Plasmodium falciparum [3] it was > 10 µM; in assay [4], > 10 µM.

Usually Km stands for the concentration of substrate that gives half-maximal velocity. As a reminder, the kcat is the number of substrate molecules converted per active site and unit of time at saturation. For `CC1=CC(=O)c2ccccc2C1=O`, in the assay on Plasmodium falciparum [5], the Km stood at 239 µM and the kcat was 0.0767 s⁻¹.

On to `O=C1C=CC(=Nc2cc(Cl)c(O)c(Cl)c2)C=C1`, for which, in the assay on Plasmodium falciparum [5], the Michaelis constant (Km) was 4.6 µM and the kcat came out at 0.0317 s⁻¹.

Turning to `CCCCCC[C@H]1C(=O)O[C@H](C)[C@H](NC(=O)c2cccc(NC=O)c2O)C(=O)O[C@@H](C)[C@@H]1OC(=O)CC(C)C` [ANTIMYCIN A], the IC50 (in assay [1]; in assay [2]; in the assay with Plasmodium falciparum [3]; in assay [4]) was > 10 µM throughout.

Take `C[C@@H]1CC[C@H]2[C@@H](C)C(=O)O[C@@H]3O[C@@]4(C)CC[C@@H]1[C@]32OO4` [ARTEMISININ]: the IC50 in assay [1] was > 10 µM; in assay [2], > 10 µM; in the assay on Plasmodium falciparum [3] it was 0.006 µM; in assay [4] it was > 10 µM.

In the case of `O=C1C(O)=C([C@H]2CC[C@H](c3ccc(Cl)cc3)CC2)C(=O)c2ccccc21` [ATOVAQUONE], the half-inhibitory concentration (IC50) in assay [1] was > 10 µM; in assay [2] it was > 10 µM; with Plasmodium falciparum [6], 0.002 µM; in the assay on Plasmodium falciparum [3], > 10 µM; in assay [4] it was > 10 µM.

With `c1ccc2c(c1)[I+]c1ccccc1-2` [DIPHENYLENEIODONIUM CHLORIDE], the IC50 in assay [2] was > 10 µM.

`c1ccc([I+]c2ccccc2)cc1` [DIPHENYLIODONIUM CHLORIDE]: the IC50 was > 10 µM in assay [1]; > 10 µM in assay [2]; 12.4 µM in the assay with Plasmodium falciparum [6]; 10.6 µM in the assay with Plasmodium falciparum [3]; > 10 µM in assay [4].

Turning to `O=c1cc(-c2ccccc2)oc2ccccc12` [FLAVONE], the IC50 in assay [1] is > 10 µM; in assay [2], > 10 µM; in the assay with Plasmodium falciparum [6], 0.002 µM; in the assay with Plasmodium falciparum [3] it was > 10 µM; in assay [4], > 10 µM.

For the molecule `C=C(C)[C@H]1Cc2c(ccc3c2O[C@@H]2COc4cc(OC)c(OC)cc4[C@@H]2C3=O)O1` [ROTENONE], the IC50 (in assay [1]; in assay [2]; in the assay on Plasmodium falciparum [6]; in the assay on Plasmodium falciparum [3]; in assay [4]) was > 10 µM in each case.

The record behind these values is ChEMBL document CHEMBL1143267, “Type II NADH dehydrogenase of the respiratory chain of Plasmodium falciparum and its inhibitors” (Bioorg Med Chem Lett, 2009).
